Source: PubChem BioAssay (several laboratories)
An excerpt weighted towards active compounds, which were near 2.2% of everything screened.
FLuc stim CS: firefly luciferase counter-screen for stimulation assays | ATPlite luciferase biochemical, luminescence, 10 min; 0 = ATP-free wells, 1 = DMSO control | activation factor at 10 µM | AID 1027 | 200,000 tested, under 10 active;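 active = luciferase activation factor, scaled between plate controls, of at least 2 with compound at 10 µM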
Target sequence (P08659 whole entry, looked up): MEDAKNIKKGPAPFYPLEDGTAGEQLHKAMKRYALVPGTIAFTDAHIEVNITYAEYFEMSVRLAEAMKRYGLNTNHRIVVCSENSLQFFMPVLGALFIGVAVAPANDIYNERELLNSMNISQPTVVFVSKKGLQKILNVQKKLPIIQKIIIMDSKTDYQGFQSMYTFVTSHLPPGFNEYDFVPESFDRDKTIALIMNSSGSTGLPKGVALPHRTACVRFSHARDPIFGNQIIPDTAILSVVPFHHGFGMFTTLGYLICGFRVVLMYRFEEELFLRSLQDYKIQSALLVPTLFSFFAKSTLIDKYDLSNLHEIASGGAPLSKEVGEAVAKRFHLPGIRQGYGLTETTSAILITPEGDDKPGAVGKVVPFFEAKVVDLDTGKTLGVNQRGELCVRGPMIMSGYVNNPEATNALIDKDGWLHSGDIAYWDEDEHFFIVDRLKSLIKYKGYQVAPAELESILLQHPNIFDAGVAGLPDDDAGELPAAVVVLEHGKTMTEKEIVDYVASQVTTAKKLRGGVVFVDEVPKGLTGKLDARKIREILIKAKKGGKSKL
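Material: Luciferase/luciferin reagent mix; Doses: test compounds dosed from 2 mM stocks in 100% DMSO; Schedule: 10 min incubation after luciferase reagent addition, room temperature; Measured by: luminescence from luciferase reaction; Read-out: luminescence gain marking luciferase activators.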
NF-kB expr up: compounds increasing NF-kB expression in human neuronal cells; NF-kB reporter expression; hits give high values; fold change at 12.5 µM; hit rate 1.6% among 190,000; AID 1239; in the data active = fold change above about 3.3
PPC-1+TRAIL kill: compounds killing PPC-1 cancer cells with TRAIL present (potentiator screen, no TRAIL-free arm); cell killing (% activity), % at 4 µM or 5 µM; hit rate 0.41% among 220,000; PPC-1 cells + TRAIL, ATPLite viability luminescence;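 active = cell killing above 50% in the first pass at 4 µM, then a duplicate retest at 5 µM averaging 50% or more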;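 also: plate controls were cells with TRAIL plus DMSO for no effect and medium-only wells lacking cells for full effect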
APP 5'UTR act: activates APP 5'UTR luciferase reporter; hit rate 1% among 190,000; SH-SY5Y APP 5'UTR luciferase reporter, luminescence; zero percent = DMSO vehicle wells; activation, % at 2 µM;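 active = activation above a set limit, based on mean plus 3 SD of controls, cut at about 140% in these data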
C8 TRAIL sens: sensitizes caspase-8 expressing cells to TRAIL. inhibition (viability loss, TRAIL sensitization), % at 10 µM. NB7+C8 cells + TRAIL, ATPlite viability luminescence. hit rate 1% among 360,000;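 active = compounds causing at least 50% loss of cell viability in the single-dose screen, relative to plate controls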
FLuc inhib CS: inhibits firefly luciferase, flagging false hits in luciferase inhibition screens | hit rate 1.5% among 200,000 | inhibition, % at 10 µM | P08659 | ATPLite firefly luciferase biochemical luminescence, 10 min;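 active = inhibition above about 50% when tested at 10 µM, limit read from the data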
An asterisk follows results filed as active; . = not tested or not shown.

SMILES	FLuc stim CS	NF-kB expr up	PPC-1+TRAIL kill	APP 5'UTR act	C8 TRAIL sens	FLuc inhib CS
O=C(/C=C/Nc1ccc(Oc2ccccc2)cc1)c1ccco1	0.3	5.4*	49	164*	46	69*
Cc1ccnc(NC(=O)Nc2cccc(F)c2)n1	0.9	.	3	150*	1	7
Cc1ccc(CNC(=O)C2CCC(=O)N(CCCN3CCOCC3)C2)cc1 (stereo unspecified)	.	.	.	.	-12	.
CN(C)C(=S)N=c1ssc(=S)n1Cc1cccnc1	.	.	.	.	-5	.
CN1C=CC(=C2C(=O)c3ccccc3C2=O)C=C1	0.2	3.6*	46	102	.	75*
O=C1c2cccc3cccc(c23)C(=O)N1OS(=O)(=O)c1ccccc1	0.4	3	7	7	12	59*
CC(C)N(C(=O)COC(=O)c1ccc(Cl)s1)c1ccccc1	.	.	.	.	-13	.
COc1ccc(-c2nc3ccc([N+](=O)[O-])cc3o2)cc1	0.9	2.8	22	150*	-2	6
Cc1ccc2nc(-c3ccc(NS(=O)(=O)c4ccccc4)cc3)sc2c1	1	1.3	6	1	5	1
CC(=O)c1c(C)nc(Nc2nc3ccccc3s2)nc1C	.	.	19	.	35	.
O=C(NC(=S)Nc1ccc(Br)cn1)c1cccs1	0.3	4*	17	195*	65*	72*
CC(=O)N1CCN(c2ccc(NCc3ccc(C)s3)cc2)CC1	1	1.1	10	.	4	2
COc1ccc2oc(C(=O)NCCC(C)C)c(C)c2c1	0.5	1	15	139*	15	50
Cc1ccc(Nc2n[nH]c(C)c2[N+](=O)[O-])c(C)c1	1	5.3*	32	27	-2	0
Brc1ccccc1-n1nnc(-c2nccs2)n1	0.5	3.9*	12	127	11	51*
C=CCSc1nnc(NC(=O)C23CC4CC(CC(NC(C)=O)(C4)C2)C3)s1	.	.	.	.	8	.
COc1ccc(S(=O)(=O)N(C)c2ccc(C(=O)Nc3c(C)n(C)n(-c4ccccc4)c3=O)cc2)cc1	.	.	.	.	1	.
CN(C)CCC(=O)N1C/C(=C/c2ccccc2)C(=O)/C(=C\c2ccccc2)C1	.	.	.	.	95*	.
Cc1cc(C)c2nc(Nc3nc(-c4ccccc4)cc(=O)[nH]3)nc(C)c2c1	.	.	16	.	14	.
O=C(Cn1c2ccccc2c(=O)c2ccccc21)N/N=C/c1cc([N+](=O)[O-])ccc1N1CCCCCC1	1.1	0.97	15	22	60*	-6
CC1OC(C2CCCCC2)Cc2[nH]c(=S)[nH]c(=O)c21 (stereo unspecified)	.	.	.	.	13	.
Nc1ccc(/C=C/C(=O)c2ccco2)cc1	0.5	1.9	17	65	6	55*
c1ccc(CCSc2nccn2-c2ccccc2)cc1	0.9	4.6*	16	126	11	11
CCOc1cc(C2NN=C(c3ccccc3)S2)ccc1OCc1ccccc1Cl (stereo unspecified)	0.8	3.7*	2	18	33	20
Cc1ccc(S(=O)(=O)NCc2cn3c(C)csc3n2)cc1	1	0.95	3	-7	-18	-4
SMILES	FLuc stim CS	NF-kB expr up	PPC-1+TRAIL kill	APP 5'UTR act	C8 TRAIL sens	FLuc inhib CS
Cc1cc(C(F)(F)F)c(C#N)c(SCC(=O)Nc2nc3ccccc3s2)n1	0.9	0.77	11	180*	44	5
CN(Cc1ccccc1)c1ccc(C(CC(N)=O)NC(=O)c2ccccc2)cc1[N+](=O)[O-] (stereo unspecified)	.	.	.	.	8	.
COc1cccc2sc3cc(C#CC4(O)CCCCC4)ccc3c(=O)c12	.	.	.	.	48	.
Cn1c(/C=C/c2ccc([N+](=O)[O-])o2)nc2ccccc2c1=O	1	1.4	7	-37	51*	-5
Cc1nc2nc(-c3ccc(F)cc3)cn2nc1C	.	.	.	.	21	.
Cc1cccc(C)c1NC(=O)CN(c1ccccn1)S(=O)(=O)c1ccc(F)cc1	1.1	1.2	1	4	4	-5
O=C(N/N=C/C=C/c1ccccc1)c1cc2c(ccc3ccccc32)o1	0.6	1.1	41	5	57*	43
O=C(CS(=O)(=O)c1ccccc1)c1ccc2c(c1)OCCO2	0.4	2.3	19	100	5	58*
COc1ccc(OC)c(NC(=O)CCN2CC(C)CC(C)C2)c1 (stereo unspecified)	.	.	.	.	1	.
COC(=O)c1ccc(N/C=C\C(=O)c2ccc3c(c2)OCO3)cc1	0.8	1.1	30	100	20	16
COCCN(CC(=O)NC1CCCCC1)C(=O)CCCC(=O)Nc1ccccn1	1	0.98	-2	20	-10	-3
COc1cccc(C(=O)Nc2ccc(C(F)(F)F)n(C)c2=O)c1	0.4	1.3	28	136*	44	56*
COCCn1c(C)cc(C2=NNC(=Nc3ccccc3)SC2)c1C	0.1	0.33	22	155*	37	88*
COC(=O)c1c(/N=C/N(C)C)sc2c1CCN(c1ncc(C(F)(F)F)cc1Cl)C2	1	1.2	-12	10	-1	-3
Nc1ccccc1Nc1cc(-c2ccccc2)[nH]n1	0.7	4.7*	19	18	19	31
O=C(NCCSc1ccccc1)c1ccccc1	0.9	4.7*	15	171*	8	6
Cc1cccc(N2CCN(S(=O)(=O)c3ccc4c(c3)NC(=O)C(C)S4)CC2)c1C (stereo unspecified)	.	.	.	.	54*	.
O=C(CN(CCc1ccccc1)Cc1ccccc1)Oc1ccccc1P(=O)(O)O	.	.	.	.	-9	.
CCc1ccc(Nc2nnc(SCC(=O)Nc3ccc(C(=O)O)cc3)s2)cc1	.	.	42	.	59*	.
CC(=O)NC(=S)Nc1sc2c(c1C(N)=O)CCC(C)C2 (stereo unspecified)	0.6	3.5*	18	65	15	38
Cc1cccc(Nc2nc(-c3ccccn3)cs2)n1	0.7	5.6*	7	210*	30	28
COC(=O)CSc1cnc2ccccc2n1	1.1	1.1	-12	-5	-11	-11
Cc1nc(-c2ccccc2)sc1-c1ccnn1C	0.4	6.4*	7	141*	29	57*
N#Cc1c(/N=C/c2cc3ccccc3s2)sc2c1CCC2	0.8	0.76	-10	12	-17	18
COc1ccc(NC(=O)C2=Cc3ccccc3OC2)cc1	0.5	9.5*	17	157*	21	52*
COc1ccc(Nc2n[nH]c(C)c2[N+](=O)[O-])cc1	0.9	4.8*	19	35	-8	9
CCn1nc(C)c(/C=N/NC(=O)c2c[nH]c3ccccc23)c1C	0.4	1.5	14	35	17	59*
Cc1ccc(/C=C/C(=O)c2ccc(C)cc2)cc1	0.5	1.6	18	34	1	54*
CC(=O)Nc1ccc2nc(C3CC3)n(Cc3ccc(Cl)cc3)c(=O)c2c1	1	2.2	12	106	-7	0
O=C1C=C(c2ccc(OC(F)(F)F)cc2)C[C@@H](c2ccc(Cl)cc2)C1	.	.	.	.	7	.
